A selection: hits, their analogues and other compounds. The true share with any hit is near 7.6%.
HEK293 NFkB inh: lowers PMA/ionomycin-induced NF-kB signal in HEK293 cells | AID 465 | inhibition, % at 3 µM | hit rate 0.21% among 62,000 | HEK-293 NF-kB luciferase reporter, luminescence;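 active = inhibition above the mean of all tested compounds plus 3 SD, cut at about 40% in these data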;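 note: 0% = stimulated DMSO wells and 100% = 10 µM reference inhibitor 5653914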
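Material: HEK-293 cells with stable firefly luciferase reporter driven by four HIV NF-kB elements / Also added: PMA plus ionomycin mix as NF-kB-activating stimulus / Compound dosing: 3 µM once, 0.30% DMSO / Times: 1 h pretreatment, 16 h stimulation, 37 °C / Signal: luminescence / Evaluation: per-plate % inhibition versus controls / Benchmarks: DMSO and 10 µM reference inhibitor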
M1 antagonist: antagonists of rat M1 muscarinic receptor; P08482; CHO-M1 cells, Fluo-4 calcium, ACh EC80 antagonist mode; hits give low values; B-score at 10 µM; hit rate 3.4% among 64,000;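 active = calcium fluorescence response, raw or row-and-column corrected B-score, differing from the plate sample mean either way at a set confidence level, mostly lower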
Jurkat viability: cytotoxic compounds reducing Jurkat cell viability; inhibition, % at 4 µM; Jurkat E6.1 viability, ATP luminescence, 48 h; hit rate 1.2% among 56,000;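 active = inhibition above the mean inhibition of all tested compounds plus 3 SD, cut at about 28% in these data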
hDAT+cocaine: modulates human dopamine transporter uptake under cocaine; LLC-PK1 hDAT cells, [14C]-dopamine uptake with cocaine IC80; actives deviate in either direction; B-score at 10 µM; hit rate 1.3% among 110,000; AID 449768;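 active = Z score or B-score, a plate-position-corrected score, falls beyond the plate's 99.7% confidence bounds, in either direction; inactive = both scores lie inside the 99.7% bounds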;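 note: scored against the spread of the other compound wells on the same plate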
D1 allo mod: allosteric modulators of human D1 dopamine receptor. P21728. HEK293 D1, CRE-luciferase, dopamine EC30 potentiation; actives deviate in either direction. B-score at 10 µM. hit rate 5.9% among 58,000. AID 641;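 active = luminescence count or its row- and column-corrected plate score outside the 99.7% band of the plate's sample wells, on either side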
Target sequence (P21728 whole entry, looked up): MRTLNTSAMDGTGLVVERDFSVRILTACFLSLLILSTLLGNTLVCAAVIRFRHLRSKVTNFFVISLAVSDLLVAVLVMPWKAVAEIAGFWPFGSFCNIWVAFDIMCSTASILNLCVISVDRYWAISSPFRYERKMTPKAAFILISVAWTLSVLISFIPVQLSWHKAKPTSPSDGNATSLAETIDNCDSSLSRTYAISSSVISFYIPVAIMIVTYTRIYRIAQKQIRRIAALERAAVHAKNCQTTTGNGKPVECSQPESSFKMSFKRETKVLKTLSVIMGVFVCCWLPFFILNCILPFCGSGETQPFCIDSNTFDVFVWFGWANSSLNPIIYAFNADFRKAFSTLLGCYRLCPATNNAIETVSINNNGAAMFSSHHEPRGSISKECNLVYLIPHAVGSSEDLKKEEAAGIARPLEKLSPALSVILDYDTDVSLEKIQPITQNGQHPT
M1 agonist: activates the M1 muscarinic receptor. CHO-M1 cells, Fluo-4 calcium fluorescence, agonist mode; hits give high values. B-score at 10 µM. hit rate 3% among 64,000;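 active = fluorescence rise, raw or as B-score row- and column-corrected plate score, outside the 99.7% band of its plate's samples, either direction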
M1 antag confirm: confirmation of rat M1 muscarinic receptor antagonists | shares compounds with M1 antagonist | CHO-M1 cells, Fluo-4 calcium, ACh EC80 antagonism; hits give low values | calcium response (max-min fluorescence) at 10 µM | hit rate 43% among 1,700 | AID 677;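 active = calcium response below the same-plate mean of wells given acetylcholine alone at its 80%-effect dose, minus 3 SD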;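 note: raw fluorescence intensity difference in arbitrary instrument units and not normalized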
mGluR4 antag: acts on human mGluR4 in M1 antagonist selectivity test; shares compounds with M1 antagonist; CHO-mGluR4 calcium flux, Fluo-4 fluorescence, glutamate EC80; hits give low values; fluorescence response (max-min) at 10 µM; hit rate 0.9% among 1,700; AID 678;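 active = fluorescence response below the plate's average for near-maximal glutamate wells, less 3 SD of those wells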;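 note: raw unnormalized fluorescence span taken in the window right after glutamate addition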
D1 mod confirm: confirmation of human D1 dopamine receptor allosteric modulators; luminescence at 10 µM; shares compounds with D1 allo mod; HEK293 D1 CRE-luciferase, dopamine EC30 potentiation; hits give high values; hit rate 88% among 2,200; AID 642;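 active = luminescence in either of two replicates above the same-plate mean plus 3 SD of the low-dose dopamine control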
D1 ag no DA: D1 (human) signaling in absence of dopamine; hit rate 0.8% among 1,900; shares compounds with D1 allo mod; HEK293 D1 CRE-luciferase, luminescence, no dopamine; hits give high values; luminescence at 10 µM; in the data active = luminescence above about 3900
Isoprot counter: counter-screen for D1 modulators: isoproterenol response in HEK293 cells; shares compounds with D1 allo mod; HEK293 D1 CRE-luciferase, isoproterenol EC30 counter-screen; calls only at 10 µM; hit rate 63% among 2,200;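 active = luminescence in either replicate above plate mean of wells with a partly effective reference agonist dose plus 3 SD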;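 note: isoproterenol raises cAMP through native beta-adrenoceptor Gs so signal bypasses D1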
The depositor's hits bear a star; x = not tested or not shown; + = active, no number.

SMILES	HEK293 NFkB inh	M1 antagonist	Jurkat viability	hDAT+cocaine	D1 allo mod	M1 agonist	M1 antag confirm	mGluR4 antag	others
CCOC(=O)c1c(C)[nH]c(C(=O)CN2C(=O)NC(C)(c3ccc(C)cc3)C2=O)c1C (stereo not drawn)	11	-2.1	3	0.51	x	5	x	x
O=C1CC(c2ccccc2)CC(O)=C1C=NCCN1CCN(C(=S)Nc2cccc(Cl)c2)CC1 (stereo not drawn)	x	x	x	0.59	x	x	x	x
NCCCC[C@H]1CN=C(N)N1CCCCC1CCCCC1	x	x	x	-1.3	x	x	x	x
Cc1cc(NC(=O)Cn2nnc3sc4c(c3c2=O)CCCC4)no1	14	-5*	-2	0.0016	2.1	-0.74	549	248
O=C(c1cccc(C(=O)N2CCN(c3ccccc3F)CC2)n1)N1CCN(c2ccccc2F)CC1	8	0.46	5	1.3	-0.8	1.9	x	x
O=C(CN1CCN(CCOCCO)CC1)N1c2ccccc2Sc2ccc(Cl)cc21	11	-17*	6	-0.066	0.56	-0.34	24*	236
CC(=O)C1=C(Nc2ccc(C)cc2)CC(C)(O)C(C(C)=O)C1c1ccco1 (stereo not drawn)	19	-13*	5	-0.74	0.042	0.079	646	233
Clc1ccccc1OCCCCN1CCCC1	16	-1.7*	-8	-0.29	-1.5	-0.89	454	186
c1ccc(CN2CCC(N3CCN(Cc4ccc5c(c4)OCO5)CC3)CC2)cc1	16	-2.3*	8	x	-0.79	-0.5	330*	197
N#CCSc1nc2c(cc1C#N)CCCCCC2	x	-5.3*	x	-0.94	7.9*	0.062	205*	259	D1 mod confirm=11156*;D1 ag no DA=1660;Isoprot counter=+
CC(Sc1nnc(N)s1)C(=O)Nc1ccc(N2CCOCC2)cc1 (stereo not drawn)	x	x	x	0.24	x	x	x	x
CCn1c(SCC(=O)Nc2c(C)n(C)n(-c3ccccc3)c2=O)nnc1-c1cccc(C)c1	20	-1.9*	2	0.067	0.042	2.5	575	196
O=C1CC(c2ccc(Cl)cc2)CC(O)=C1C=NCCN1CCNCC1 (stereo not drawn)	6	-5.3*	x	-0.65	-0.41	-0.58	512*	184
CCOC(=O)c1oc2ccccc2c1N	x	x	x	-0.0042	x	x	x	x
COc1ccc(C(=O)N2CCOCC2)cc1Br	14	1.3	2	0.52	-0.3	0.83	x	x
COCc1nc2ccccc2n1Cc1ccc(Br)cc1	-2	-0.38	8	-0.056	0.11	-0.12	x	x
CCNS(=O)(=O)c1ccc(NC(=O)Cc2ccc(F)cc2)cc1	-4	-5.5*	0	0.25	0.081	0.056	561*	197
Cc1ccc2nc(NC3=NCN(Cc4ccco4)CN3)nc(C)c2c1	7	-2.9*	17	x	-2.8	0.6	392	227
O=C(CN(c1ccccc1)S(=O)(=O)c1ccccc1)N1CCN(Cc2ccc3c(c2)OCO3)CC1	15	-4.1*	6	1.6	-0.45	-0.099	436*	242
COc1cccc(C(=O)Oc2cccc(N3C(=O)C4C5CC(C(Br)C5Br)C4C3=O)c2)c1 (stereo not drawn)	x	x	x	0.17	x	x	x	x
Cc1ccc(S(=O)(=O)Nc2cccc(C(=O)Nc3cc(C)ccn3)c2)cc1	x	x	x	-0.39	x	x	x	x
CC(=O)c1ccccc1OCCCN1CCCCC1	13	-2.3*	4	0.25	-4.4*	0.13	356*	225
c1ccc(-c2cc(-c3nc(-c4cccnc4)no3)c3ccccc3n2)cc1	10	0.41	7	x	1	-1.3	x	x
CCN(CC)c1ccc(NC(=O)c2ccco2)c(C)c1	-4	-0.4	-4	-0.73	-0.079	0.14	x	x
O=c1c2c3c(sc2nc2n1CCCCC2)CCCCC3	-19	-3.1*	1	-0.81	2.2	-1.2	273*	220
SMILES	HEK293 NFkB inh	M1 antagonist	Jurkat viability	hDAT+cocaine	D1 allo mod	M1 agonist	M1 antag confirm	mGluR4 antag	others
CCc1nnc2n1N=C(c1ccc(-c3ccc(Cl)cc3Cl)o1)CS2	1	-0.052	4	x	1	0.63	x	x
Cn1c(=O)n(-c2ccccc2)c(=O)c2c3c(sc21)COC(C)(C)C3	4	2.3	0	-0.49	0.19	0.56	x	x
C=CCN1c2ccccc2[C@]23C[C@@H](C(=O)OC)N=C2NC(C(=O)OC)=C(C(=O)OC)[C@H]13	x	x	x	0.021	x	x	x	x
c1coc(CNc2nc(N3CCCCC3)nc3ccccc23)c1	9	-1.5*	2	-0.04	-3.7*	2.7	465	203
O=C(NCc1ccc2c(c1)OCO2)c1ccccn1	17	-0.13	-3	-0.61	2.8	-0.48	x	x
COc1cccc(C(=O)N(CN2CCCC2=O)c2cc(C)on2)c1	1	-3.4*	0	0.94	x	-0.43	545	190
CC1(C)Cc2c(C#N)c(SCc3ccccc3)nc(N3CCOCC3)c2CO1	15	0.048	-5	1.8	0.49	-0.08	x	x
COc1cc(-c2nnc3sc(-c4ccncc4)nn23)cc(OC)c1OC	-5	-0.032	-2	x	2	-0.14	x	x
O=C(NCc1ccco1)c1ccc(=O)[nH]n1	x	0.48	x	-0.029	x	-0.78	x	x
COc1ccc(NC(=O)c2nc[nH]c2C(=O)N[C@@H](C)c2ccccc2)cc1	x	x	x	2.7	x	x	x	x
Cc1cc(C)nc(SC2CCCCC2O)n1 (stereo not drawn)	-1	-0.0038	-1	-0.69	-0.099	-0.22	x	x
CCOC(=O)c1cc2sccc2n1CC(=O)Nc1ccc2c(c1)OCCO2	18	-0.93*	-4	-0.13	-0.0069	-1	494	218
Cc1sc2nc(SCC(=O)N(C)C)[nH]c(=O)c2c1C	13	-0.036	-2	0.42	0.5	0.87	x	x
CC(=O)c1ccc(NC(=O)c2ccc(S(=O)(=O)N3CCCC3)cc2)cc1	7	x	-2	0.98	-0.015	x	x	x
CN(CCCn1c(=S)[nH]c2ncccc2c1=O)Cc1ccccc1	18	-3.3*	-2	2.4	x	-1.1	471	221
CCOc1ccc(-c2nnc3ccc(SCc4ccc(C(=O)OC)o4)nn23)cc1	19	-4*	-4	-0.18	-0.12	0.046	520*	227
CCCS(=O)(=O)N1CCC(C(=O)NCCN2CCC(Cc3ccccc3)CC2)CC1	6	-4.6*	4	0.75	0.055	-0.61	467*	233
CCCC(CCC)C(=O)OC1C[C@H]2CC[C@@H](C1)[N+]2(C)C (stereo partly drawn)	x	-15*	x	-0.1	-0.37	-0.15	30*	246

High-throughput results from PubChem BioAssay.
